# Measurements published in ChEMBL document CHEMBL4052817 (J Med Chem, 2017).
# Calls of active or inactive are those of the source. The calls are words filed in the database; no cut-off is given here.
# Assays:
# Cytochrome P450 1A2 [1] = biological target: T1, Cytochrome P450 1A2 (Homo sapiens, UniProt P05177); experiment: Inhibition of CYP1A2 (unknown origin); type: ADME
# T1 sequence (P05177 whole entry): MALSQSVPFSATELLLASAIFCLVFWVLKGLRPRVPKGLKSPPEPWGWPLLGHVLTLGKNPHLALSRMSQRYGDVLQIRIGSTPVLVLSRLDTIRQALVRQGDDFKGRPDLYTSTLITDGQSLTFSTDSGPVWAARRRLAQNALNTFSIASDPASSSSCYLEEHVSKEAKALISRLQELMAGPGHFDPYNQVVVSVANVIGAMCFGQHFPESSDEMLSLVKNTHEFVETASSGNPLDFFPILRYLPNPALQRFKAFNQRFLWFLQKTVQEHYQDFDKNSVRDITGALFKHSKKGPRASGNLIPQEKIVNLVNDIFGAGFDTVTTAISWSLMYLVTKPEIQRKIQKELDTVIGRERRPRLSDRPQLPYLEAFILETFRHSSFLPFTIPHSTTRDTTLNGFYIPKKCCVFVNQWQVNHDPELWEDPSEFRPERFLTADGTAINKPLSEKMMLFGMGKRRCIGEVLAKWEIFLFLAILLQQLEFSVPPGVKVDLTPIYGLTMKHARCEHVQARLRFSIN
# 4T1 = experiment: Antitumor activity against mouse 4T1 tumor model administered as monotherapy; type: functional
# Mus musculus [2] = experiment: Oral bioavailability in CD-1 mouse assessed as (R)-3-(5-fluoro-1H-indol-3-yl)pyrrolidine-2,5-dione at 3 mg/kg; type: ADME, organism-based; details: in vivo
# [3] = Ratio of unbound drug level in brain to plasma in po dosed rat assessed as (R)-3-(5-fluoro-1H-indol-3-yl)pyrrolidine-2,5-dione; type: ADME, organism-based
# Procedure, shortened: (§1)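 Racemate dosed orally to rats; active enantiomer measured in brain, CSF and plasma; total brain/plasma ratio and unbound brain/unbound plasma ratio calculated.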
# Rattus norvegicus [4] = experiment: Cmax in Wistar-Han rat assessed as (R)-3-(5-fluoro-1H-indol-3-yl)pyrrolidine-2,5-dione at 3 mg/kg, po; type: ADME, organism-based; design: dose 3 mg/kg, route oral; details: in vivo
# [5] = Drug metabolism in human hepatocytes assessed as oxidation; type: ADME, cell-based, Hepatocyte
# [6] = biological target: Voltage-gated inwardly rectifying potassium channel KCNH2 (Homo sapiens, UniProt Q12809); experiment: Inhibition of human ERG up to 300 uM relative to control
# Chain of Voltage-gated inwardly rectifying potassium channel KCNH2 (Q12809 whole entry): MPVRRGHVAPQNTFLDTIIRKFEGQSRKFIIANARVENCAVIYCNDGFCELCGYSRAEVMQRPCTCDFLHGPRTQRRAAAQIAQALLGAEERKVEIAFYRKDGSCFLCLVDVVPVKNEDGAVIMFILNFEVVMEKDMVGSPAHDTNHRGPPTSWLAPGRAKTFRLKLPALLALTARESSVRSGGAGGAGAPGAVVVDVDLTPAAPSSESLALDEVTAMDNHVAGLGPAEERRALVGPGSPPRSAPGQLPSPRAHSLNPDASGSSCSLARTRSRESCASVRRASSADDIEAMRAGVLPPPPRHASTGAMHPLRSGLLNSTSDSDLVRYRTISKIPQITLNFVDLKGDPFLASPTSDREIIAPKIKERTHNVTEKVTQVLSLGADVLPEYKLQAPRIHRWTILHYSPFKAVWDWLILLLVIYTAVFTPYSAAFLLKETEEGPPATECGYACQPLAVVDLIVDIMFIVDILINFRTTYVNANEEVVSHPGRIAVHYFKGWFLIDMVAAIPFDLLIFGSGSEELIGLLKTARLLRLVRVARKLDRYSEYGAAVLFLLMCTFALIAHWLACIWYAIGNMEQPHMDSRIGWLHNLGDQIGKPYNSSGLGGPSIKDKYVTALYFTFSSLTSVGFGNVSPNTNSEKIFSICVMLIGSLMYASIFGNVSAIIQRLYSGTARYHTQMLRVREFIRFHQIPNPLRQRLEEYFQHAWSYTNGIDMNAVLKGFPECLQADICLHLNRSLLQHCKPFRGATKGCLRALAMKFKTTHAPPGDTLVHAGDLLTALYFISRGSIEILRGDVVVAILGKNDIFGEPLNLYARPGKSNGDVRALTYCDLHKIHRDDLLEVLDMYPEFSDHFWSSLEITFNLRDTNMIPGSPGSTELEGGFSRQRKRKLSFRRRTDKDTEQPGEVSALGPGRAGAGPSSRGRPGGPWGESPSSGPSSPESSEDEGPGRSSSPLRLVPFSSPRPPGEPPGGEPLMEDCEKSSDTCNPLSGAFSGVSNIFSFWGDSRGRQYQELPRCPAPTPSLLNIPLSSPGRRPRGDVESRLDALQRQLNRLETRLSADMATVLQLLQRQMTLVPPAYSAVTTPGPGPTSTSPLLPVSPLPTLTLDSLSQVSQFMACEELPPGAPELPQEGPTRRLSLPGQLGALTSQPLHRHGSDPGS
# Rattus norvegicus [7] = experiment: Oral bioavailability in Wistar-Han rat assessed as (R)-3-(5-fluoro-1H-indol-3-yl)pyrrolidine-2,5-dione at 3 mg/kg; type: ADME, organism-based; details: in vivo
# Cytochrome P450 1A2 [8] = biological target: T1, Cytochrome P450 1A2; experiment: Time-dependent inhibition of CYP1A2 (unknown origin); type: ADME
# CT26 = experiment: Antitumor activity against mouse CT26 tumor model administered as […] co-treated with anti-PDL1 mAb; type: functional
# Mus musculus [9] = experiment: Half life in CD-1 mouse assessed as (R)-3-(5-fluoro-1H-indol-3-yl)pyrrolidine-2,5-dione at 1 mg/kg, iv by LC-MS/MS method; type: ADME, organism-based; details: in vivo
# Procedure, shortened: (§2)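 Racemate given as a single 1 mg/kg IV dose to male CD-1 mice, Wistar-Han rats or beagle dogs (n=3 per species). Plasma levels of the (R)-enantiomer measured by chiral LC-MS/MS. Mean AUCinf, CLp, Vss and t1/2 reported.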
# Cytochrome P450 2C9 [10] = biological target: T2, Cytochrome P450 2C9 (Homo sapiens, UniProt P11712); experiment: Inhibition of CYP2C9 (unknown origin); type: ADME
# T2 sequence (P11712 whole entry): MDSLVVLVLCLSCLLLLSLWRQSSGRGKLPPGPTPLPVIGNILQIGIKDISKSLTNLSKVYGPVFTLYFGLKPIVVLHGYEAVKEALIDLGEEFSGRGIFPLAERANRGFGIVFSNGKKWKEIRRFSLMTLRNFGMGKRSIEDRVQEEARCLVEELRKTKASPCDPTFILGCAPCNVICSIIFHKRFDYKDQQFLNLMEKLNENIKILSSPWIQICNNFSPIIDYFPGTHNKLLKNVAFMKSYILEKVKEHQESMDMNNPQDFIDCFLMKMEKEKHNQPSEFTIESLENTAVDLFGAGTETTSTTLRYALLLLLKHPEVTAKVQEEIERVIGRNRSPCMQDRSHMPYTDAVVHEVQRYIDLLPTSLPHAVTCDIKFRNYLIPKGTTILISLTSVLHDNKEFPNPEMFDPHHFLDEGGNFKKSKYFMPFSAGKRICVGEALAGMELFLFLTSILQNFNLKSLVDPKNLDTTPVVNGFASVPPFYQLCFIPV
# Cytochrome P450 3A4 [11] = biological target: T3, Cytochrome P450 3A4 (Homo sapiens, UniProt P08684); experiment: Inhibition of CYP3A4 (unknown origin); type: ADME
# T3 sequence (P08684 whole entry): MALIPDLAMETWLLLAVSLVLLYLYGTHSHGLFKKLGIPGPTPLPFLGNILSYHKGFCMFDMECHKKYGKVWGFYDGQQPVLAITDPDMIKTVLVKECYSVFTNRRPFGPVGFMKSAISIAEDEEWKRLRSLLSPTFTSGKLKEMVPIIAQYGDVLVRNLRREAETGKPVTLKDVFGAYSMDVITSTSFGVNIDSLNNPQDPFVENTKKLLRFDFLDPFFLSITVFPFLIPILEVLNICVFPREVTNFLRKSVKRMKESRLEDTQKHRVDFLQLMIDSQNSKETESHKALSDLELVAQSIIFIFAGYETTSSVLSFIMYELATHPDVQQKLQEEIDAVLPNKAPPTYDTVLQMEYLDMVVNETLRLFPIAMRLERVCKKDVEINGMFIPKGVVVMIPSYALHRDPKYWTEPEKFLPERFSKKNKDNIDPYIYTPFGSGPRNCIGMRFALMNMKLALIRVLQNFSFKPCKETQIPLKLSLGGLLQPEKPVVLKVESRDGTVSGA
# Canis familiaris [12] = experiment: Half life in beagle dog assessed as (R)-3-(5-fluoro-1H-indol-3-yl)pyrrolidine-2,5-dione at 1 mg/kg, iv by LC-MS/MS method; type: ADME, organism-based, Canis lupus familiaris; details: in vivo
# [13] = Drug metabolism in mouse hepatocytes assessed as hydrolysis; type: ADME, cell-based, Hepatocyte
# [14] = Intrinsic apparent clearance in mouse hepatocytes assessed per million cells; type: ADME, cell-based, Hepatocyte
# Cytochrome P450 2C9 [15] = biological target: T2, Cytochrome P450 2C9; experiment: Time-dependent inhibition of CYP2C9 (unknown origin); type: ADME
# Panc02 = experiment: Antitumor activity against mouse Pan02 tumor model administered as monotherapy; type: functional
# [16] = Intrinsic apparent clearance in rat hepatocytes assessed per million cells; type: ADME, cell-based, Hepatocyte
# [17] = Drug metabolism in dog hepatocytes assessed as hydrolysis; type: ADME, cell-based, Canis lupus familiaris, Hepatocyte
# Canis familiaris [18] = experiment: Cmax in beagle dog assessed as (R)-3-(5-fluoro-1H-indol-3-yl)pyrrolidine-2,5-dione at 3 mg/kg, po; type: ADME, organism-based, Canis lupus familiaris; design: dose 3 mg/kg, route oral; details: in vivo
# [19] = Total brain to plasma partition coefficient, Kp in po dosed rat assessed as (R)-3-(5-fluoro-1H-indol-3-yl)pyrrolidine-2,5-dione; type: ADME, organism-based; procedure, shortened: as §1
# Cytochrome P450 2D6 [20] = biological target: T4, Cytochrome P450 2D6 (Homo sapiens, UniProt P10635); experiment: Inhibition of CYP2D6 (unknown origin); type: ADME
# T4 sequence (P10635 whole entry): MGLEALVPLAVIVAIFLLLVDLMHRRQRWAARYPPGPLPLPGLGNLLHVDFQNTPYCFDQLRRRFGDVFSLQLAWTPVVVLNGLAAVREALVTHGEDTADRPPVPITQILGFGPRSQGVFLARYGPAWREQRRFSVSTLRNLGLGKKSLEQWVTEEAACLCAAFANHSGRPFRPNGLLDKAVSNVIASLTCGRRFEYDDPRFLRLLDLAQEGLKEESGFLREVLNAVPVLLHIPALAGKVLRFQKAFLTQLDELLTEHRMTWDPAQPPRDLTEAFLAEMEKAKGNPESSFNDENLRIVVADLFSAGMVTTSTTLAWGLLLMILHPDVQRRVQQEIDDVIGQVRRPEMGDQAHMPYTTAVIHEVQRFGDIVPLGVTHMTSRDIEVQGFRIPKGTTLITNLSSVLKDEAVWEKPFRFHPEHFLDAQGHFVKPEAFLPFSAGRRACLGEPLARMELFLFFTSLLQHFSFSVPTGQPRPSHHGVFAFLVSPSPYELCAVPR
# Canis familiaris [21] = experiment: Tmax in beagle dog assessed as (R)-3-(5-fluoro-1H-indol-3-yl)pyrrolidine-2,5-dione at 3 mg/kg, po; type: ADME, organism-based, Canis lupus familiaris; details: in vivo
# MC-38 = experiment: Antitumor activity against mouse MC38 tumor model administered as monotherapy; type: functional
# Rattus norvegicus [22] = experiment: Tmax in Wistar-Han rat assessed as (R)-3-(5-fluoro-1H-indol-3-yl)pyrrolidine-2,5-dione at 3 mg/kg, po; type: ADME, organism-based; details: in vivo
# [23] = Intrinsic apparent clearance in dog hepatocytes assessed per million cells; type: ADME, cell-based, Canis lupus familiaris, Hepatocyte
# [24] = Drug excretion in rat urine assessed as (R)-3-(5-fluoro-1H-indol-3-yl)pyrrolidine-2,5-dione; type: ADME; details: in vivo
# Procedure, shortened: (§3)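 Racemate dosed to rats (urine and bile collected) and to dogs (urine collected). The percentage of the dose excreted as unchanged (R)-enantiomer was measured.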
# Rattus norvegicus [25] = experiment: Volume of distribution at steady state in Wistar-Han rat assessed as (R)-3-(5-fluoro-1H-indol-3-yl)pyrrolidine-2,5-dione at 1 mg/kg, iv by LC-MS/MS method; type: ADME, organism-based; details: in vivo
# Mus musculus [26] = experiment: AUC (infinity) in CD-1 mouse assessed as (R)-3-(5-fluoro-1H-indol-3-yl)pyrrolidine-2,5-dione at 1 mg/kg, iv by LC-MS/MS method; type: ADME, organism-based; design: dose 1 mg/kg, route intravenous, time infinity; details: in vivo; procedure, shortened: as §2
# Cytochrome P450 2D6 [27] = biological target: T4, Cytochrome P450 2D6; experiment: Time-dependent inhibition of CYP2D6 (unknown origin); type: ADME
# [28] = Drug excretion in dog urine assessed as (R)-3-(5-fluoro-1H-indol-3-yl)pyrrolidine-2,5-dione; type: ADME, Canis lupus familiaris; details: in vivo; procedure, shortened: as §3
# Cytochrome P450 3A4 [29] = biological target: T3, Cytochrome P450 3A4; experiment: Time/NADPH-dependent inhibition of CYP3A4 (unknown origin); type: ADME
# Mus musculus [30] = experiment: Cmax in CD-1 mouse assessed as (R)-3-(5-fluoro-1H-indol-3-yl)pyrrolidine-2,5-dione at 3 mg/kg, po; type: ADME, organism-based; design: dose 3 mg/kg, route oral; details: in vivo
# [31] = Drug metabolism in human hepatocytes assessed as hydrolysis; type: ADME, cell-based, Hepatocyte
# Hepatocyte = experiment: Induction of CYP3A4 mRNA expression in human hepatocytes at <100 uM; type: ADME, cell-based
# [32] = Inhibition of human p-gp transfected in MDCK cells assessed as decrease in digoxin transport; type: cell-based
# Mus musculus [33] = experiment: Tmax in CD-1 mouse assessed as (R)-3-(5-fluoro-1H-indol-3-yl)pyrrolidine-2,5-dione at 3 mg/kg, po; type: ADME, organism-based; details: in vivo
# [34] = Drug metabolism in mouse hepatocytes assessed as oxidation; type: ADME, cell-based, Hepatocyte
# Rattus norvegicus [35] = experiment: Half life in Wistar-Han rat assessed as (R)-3-(5-fluoro-1H-indol-3-yl)pyrrolidine-2,5-dione at 1 mg/kg, iv by LC-MS/MS method; type: ADME, organism-based; details: in vivo; procedure, shortened: as §2
structure (smiles),measurement,setting,value
O=C1CC(c2c[nH]c3ccc(F)cc23)C(=O)N1 (stereo not given) [PF-06840003],IC50,Cytochrome P450 1A2 [1],> 100 µM
same,Activity,4T1,Active
same,F,Mus musculus [2],59.3%
same,"K(p,uu,brain)",[3],0.2
same,Cmax,Rattus norvegicus [4],985 ng/mL
same,Drug metabolism,[5],Metabolite_Detected
same,inhibition (INH),[6],< 50%
same,F,Rattus norvegicus [7],94%
same,TDI,Cytochrome P450 1A2 [8],Not Active
same,Activity,CT26,Active
same,t1/2,Mus musculus [9],2.5 h
same,IC50,Cytochrome P450 2C9 [10],> 100 µM
same,IC50,Cytochrome P450 3A4 [11],> 100 µM
same,t1/2,Canis familiaris [12],0.802 h
same,Drug metabolism,[13],Metabolite_Detected
same,CLH(app),[14],2.4 µL/min
same,TDI,Cytochrome P450 2C9 [15],Not Active
same,Activity,Panc02,Active
same,CLH(app),[16],2.3 µL/min
same,Drug metabolism,[17],Metabolite_Detected
same,Cmax,Canis familiaris [18],219 ng/mL
same,Kp,[19],0.51
same,IC50,Cytochrome P450 2D6 [20],> 100 µM
same,Tmax,Canis familiaris [21],0.25 h
same,Activity,MC-38,Active
same,Tmax,Rattus norvegicus [22],1.3 h
same,CLH(app),[23],10.3 µL/min
same,Drug excretion,[24],< 1 %ID
same,Vdss,Rattus norvegicus [25],0.639 L/kg
same,AUC,Mus musculus [26],1160 ng·h/mL
same,TDI,Cytochrome P450 2D6 [27],Not Active
same,Drug excretion,[28],< 1 %ID
same,inhibition (INH),Cytochrome P450 3A4 [29],Not Active
same,Cmax,Mus musculus [30],538 ng/mL
same,Drug metabolism,[31],Metabolite_Detected
same,Activity,Hepatocyte,Not Active
same,IC50,[32],> 300 µM
same,Tmax,Mus musculus [33],0.58 h
same,Drug metabolism,[34],Metabolite_Detected
same,t1/2,Rattus norvegicus [35],2.22 h
